The text below walks through data of ChEMBL document CHEMBL1142921, “Synthesis of DL-standishinal and its related compounds for the studies on structure-activity relationship of inhibitory activity against aromatase” (Bioorg Med Chem, 2007).

Molecules are shown by their SMILES.

Conditions in all cases: 0.5 h
The target in assay [1] is T1, Aromatase (Homo sapiens, UniProt P11511).
T1 sequence (P11511 whole entry): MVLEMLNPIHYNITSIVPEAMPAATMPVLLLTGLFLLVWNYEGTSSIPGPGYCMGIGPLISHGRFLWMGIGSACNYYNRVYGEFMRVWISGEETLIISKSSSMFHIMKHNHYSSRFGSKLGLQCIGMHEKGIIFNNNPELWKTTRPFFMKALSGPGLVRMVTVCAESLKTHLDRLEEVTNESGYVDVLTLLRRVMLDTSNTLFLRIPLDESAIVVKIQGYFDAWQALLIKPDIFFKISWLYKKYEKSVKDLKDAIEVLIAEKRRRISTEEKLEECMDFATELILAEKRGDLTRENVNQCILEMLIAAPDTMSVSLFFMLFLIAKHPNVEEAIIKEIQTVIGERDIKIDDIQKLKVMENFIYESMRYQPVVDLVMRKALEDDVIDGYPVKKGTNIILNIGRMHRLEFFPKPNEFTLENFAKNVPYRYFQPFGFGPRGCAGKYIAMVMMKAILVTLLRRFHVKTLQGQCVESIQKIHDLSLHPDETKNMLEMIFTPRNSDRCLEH
As to the kind of experiment: Inhibition of human recombinant aromatase at 300 nM after 30 mins relative to control. In short, it runs like this:
(§1)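 Human recombinant aromatase (CYP19) expressed in insect cells via baculovirus; fluorogenic substrate methoxy-4-trifluoromethylcoumarin, 3 µM in the reaction. Compounds in acetone, serially diluted 1:3 in NADPH-cofactor buffer. Reaction started with prewarmed enzyme–substrate mix, 30 min at 37 °C. Fluorescence read at 409 nm excitation / 530 nm emission. Blank lacks enzyme. Inhibition as % of no-inhibitor control; mean ± SD, n = 4; Student t test.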

Assay [2] concerns the target T1, Aromatase. Nature of the assay: Inhibition of human recombinant aromatase at 1 uM after 30 mins relative to control. A digest of the protocol:
as §1

Assay [3] deals with T1, Aromatase. As to the kind of experiment: Inhibition of human recombinant aromatase at 3 uM after 30 mins relative to control. In short, it runs like this: as §1
In assay [4] the target is T1, Aromatase. As to the kind of experiment: Inhibition of human recombinant aromatase at 10 uM after 30 mins relative to control. In short, it runs like this:
as §1

Usually inhibition stands for how much of the control response was suppressed. With `CC(C)c1cc(C=O)c([C@@]2(C)CCCC(C)(C)[C@@H]2C=O)cc1O`, the inhibition at 0.3 µM in assay [1] came to 5.9%. The inhibition at 1 µM in assay [2] was below 0%. Besides, in assay [3], the inhibition at 3 µM is 3.3%. Besides, in assay [4], the inhibition at 10 µM amounted to 9.2%.

Turning to `COc1cc2c(cc1C(C)C)CC[C@H]1C(C)(C)CCC[C@]21C`, the inhibition at 0.3 µM in assay [1] is 9%. In assay [2], the inhibition at 1 µM is 2.2%. In addition, the inhibition at 3 µM in assay [3] was 4.1%. Besides, in assay [4], the inhibition at 10 µM came to 4.8%.

In the case of `COc1cc2c(cc1C(C)C)C=C[C@@H]1C(C)(C)CCC[C@]21C`, the inhibition at 0.3 µM in assay [1] was found to be 16.2%. The inhibition at 1 µM in assay [2] is 19.7%. In addition, the inhibition at 3 µM in assay [3] was found to be 18.6%. Moreover, in assay [4], the inhibition at 10 µM was 19.8%.

`COc1cc2c(cc1C(C)C)CC[C@@H]1C(C)(C)CCC[C@]21C`: in assay [1], the inhibition at 0.3 µM was found to be 15.2%. Besides, in assay [2], the inhibition at 1 µM stood at 15.9%. The inhibition at 3 µM in assay [3] is 18.4%. Further, in assay [4], the inhibition at 10 µM is 19.7%.

Turning to `COc1cc2c(cc1C(C)C)C(=O)C[C@H]1C(C)(C)CCC[C@]21C`, the inhibition at 0.3 µM in assay [1] was below 0%. The inhibition at 1 µM in assay [2] came out at 18.1%. Further, in assay [3], the inhibition at 3 µM was determined as 6.7%. In addition, in assay [4], the inhibition at 10 µM is 19.8%.

Turning to `COc1cc2c(cc1C(C)C)C(=O)C[C@@H]1C(C)(C)CCC[C@]21C`, the inhibition at 0.3 µM in assay [1] turned out to be 20.7%. Besides, the inhibition at 1 µM in assay [2] was 28.7%. In assay [3], the inhibition at 3 µM worked out at 23.9%. For the same compound, the inhibition at 10 µM in assay [4] was 19.5%.

On to `CC(C)c1cc(C=O)c([C@@]2(C)CCCC(C)(C)[C@H]2C=O)cc1O`, for which the inhibition at 0.3 µM in assay [1] was 22.2%. For the same compound, the inhibition at 1 µM in assay [2] was found to be 24.5%. The inhibition at 3 µM in assay [3] was determined as 24.9%. The inhibition at 10 µM in assay [4] is 25.1%.

`CC(=O)N1CCN(c2ccc(OC[C@H]3CO[C@](Cn4ccnc4)(c4ccc(Cl)cc4Cl)O3)cc2)CC1` [KETOCONAZOLE]: the inhibition at 0.3 µM in assay [1] was found to be 81.7%. Also, the inhibition at 1 µM in assay [2] is 84.2%. In addition, the inhibition at 3 µM in assay [3] came out at 87.5%. In addition, the inhibition at 10 µM in assay [4] came to 87.9%.

As to `N#Cc1ccc(C(c2ccc(C#N)cc2)n2cncn2)cc1` [LETROZOLE], the inhibition at 0.3 µM in assay [1] is 89.3%. Further, the inhibition at 1 µM in assay [2] was 91.1%. In addition, the inhibition at 3 µM in assay [3] is 83.8%. Moreover, in assay [4], the inhibition at 10 µM was 92.5%.

As for `CC(C)c1cc(C=O)c2c(c1O)[C@H](O)[C@H]1C(C)(C)CCC[C@]21C` [STANDISHINAL], the inhibition at 0.3 µM in assay [1] is 1.1%. Besides, the inhibition at 1 µM in assay [2] turned out to be 10.3%. Further, the inhibition at 3 µM in assay [3] worked out at 6.7%. Moreover, in assay [4], the inhibition at 10 µM turned out to be 23.7%.
